From ChEMBL document CHEMBL5380865, “Linearization of the Brevicidine and Laterocidine Lipopeptides Yields Analogues That Retain Full Antibacterial Activity” (J Med Chem, 2023)
In brackets after ≈: the same amount, converted by molar mass. Where a SMILES comes first, the peptide text is derived from it. [ ]: non-standard residue; d: D form. The star is where a group is joined. ξ: configuration not given here. Octanoyl(7-Me) = CC(C)CCCCCC(=O)*; Hexanoyl(4ξ-Me) = CCC(C)CCC(=O)*; dOrn = NCCC[C@@H](N)C(=O)O; Orn = NCCC[C@H](N)C(=O)O; Dap = NC[C@H](N)C(=O)O

Experiments:
[1] = test system: Klebsiella pneumoniae; assay: Antibacterial activity Klebsiella pneumoniae ATCC 13883 assessed as inhibition of visible bacterial growth incubated for 18 hrs by microbroth dilution assay; format: functional
Method in brief: (§1)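 CLSI broth microdilution. Strains streaked from glycerol stocks onto blood agar (16 h, 37 °C); single colonies grown in TSB at 37 °C, 220 rpm, to OD600 about 0.5. Diluted in MHB to 2 × 10^5 CFU/mL and mixed 1:1 with compounds serially diluted in MHB from DMSO stocks (colistin from water stocks), polypropylene plates. Sealed, 18 h at 37 °C, 600 rpm. MIC taken as lowest concentration preventing visible growth, three technical replicates.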

[2] = test system: Staphylococcus aureus; assay: Antibacterial activity Staphylococcus aureus USA300 assessed as inhibition of visible bacterial growth incubated for 18 hrs by microbroth dilution assay; format: functional; method in brief: as §1
[3] = test system: Escherichia coli; assay: Antibacterial activity Escherichia coli ATCC 25922 assessed as inhibition of visible bacterial growth incubated for 18 hrs by microbroth dilution assay; format: functional; method in brief: as §1
[4] = test system: Escherichia coli; assay: Antibacterial activity Escherichia coli MCR-1 assessed as inhibition of visible bacterial growth incubated for 18 hrs by microbroth dilution assay; format: functional
Method in brief: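 Colistin-resistant E. coli 25922 carrying MCR-1, grown from glycerol stock in kanamycin-supplemented TSB for 16 h at 37 °C, 220 rpm. Diluted 100-fold in kanamycin-supplemented TSB and grown to OD600 about 0.5, then diluted in MHB to 2 × 10^5 CFU/mL. Combined 1:1 with MHB serial dilutions of compounds. Sealed, 18 h at 37 °C, 600 rpm; lowest concentration without visible growth, triplicate technical replicates.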

[5] = test system: Acinetobacter baumannii; assay: Antibacterial activity Acinetobacter baumannii ATCC 17961 assessed as inhibition of visible bacterial growth incubated for 18 hrs by microbroth dilution assay; format: functional; method in brief: as §1
[6] = test system: Pseudomonas aeruginosa; assay: Antibacterial activity Pseudomonas aeruginosa PAO1 assessed as inhibition of visible bacterial growth incubated for 18 hrs by microbroth dilution assay; format: functional
Method in brief: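 CLSI broth microdilution. Colonies from blood agar (16 h, 37 °C) grown in TSB at 37 °C, 220 rpm, to OD600 about 0.5, then diluted in MHB to 2 × 10^5 CFU/mL. Added to DMSO-stock compounds serially diluted in MHB in polypropylene plates. Sealed, 18 h at 37 °C, 600 rpm. MIC = lowest concentration with no visible growth; three technical replicates.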

[7] = Hemolytic activity in sheep red blood cell assessed as hemolysis at 1 to 128 ug/ml incubated for 1 hrs relative to control; format: toxicity, cell-based, Ovis aries, Erythrocyte; conditions: sheep red blood cells (erythrocytes), at 1 to 128 µg/mL, dose 1-128 µg/ml, read-out: Activity
Method in brief: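 Defibrinated sheep erythrocytes washed five times in PBS with 0.002% Tween20 and normalized so the Triton control reads 2.5–3.0 at 415 nm. Mixed 1:1 with compound serial dilutions (128–1 μg/mL) and incubated 1 h at 37 °C, 500 rpm. Supernatant A415 is background-corrected with buffer and expressed as percent of 0.1% Triton X-100 (final). Run in triplicate.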

| SMILES | MIC [1] [µg/mL] | MIC [2] [µg/mL] | MIC [3] [µg/mL] | MIC [4] [µg/mL] | MIC [5] [µg/mL] | MIC [6] [µg/mL] | hemolysis at 1 h [7] [%] |
| --- | --- | --- | --- | --- | --- | --- | --- |
| CCC(C)CCC(=O)N[C@H](C)C(=O)N[C@H](Cc1ccc(O)cc1)C(=O)N[C@H](Cc1c[nH]c2ccccc12)C(=O)N[C@H](CCCN)C(=O)N[C@@H](CCCN)C(=O)NCC(=O)N[C@H](CCCN)C(=O)N[C@@H](Cc1c[nH]c2ccccc12)C(=O)N[C@H](C(=O)N[C@H](C(=O)NCC(=O)N[C@@H](CO)C(N)=O)[C@@H](C)CC)[C@@H](C)O (stereo partly specified) ({Hexanoyl(4ξ-Me)}-[dA][dY][dW][dOrn][Orn]G[dOrn]WTIGS-NH2) | 16 (≈ 10.7 µM) | > 32 | 16 (≈ 10.7 µM) | 16 (≈ 10.7 µM) | 8 (≈ 5.36 µM) | 8 (≈ 5.36 µM) | – |
| CCC(C)CCC(=O)N[C@H](CC(N)=O)C(=O)N[C@H](C)C(=O)N[C@H](Cc1c[nH]c2ccccc12)C(=O)N[C@H](CCCN)C(=O)N[C@@H](CCCN)C(=O)NCC(=O)N[C@H](CCCN)C(=O)N[C@@H](Cc1c[nH]c2ccccc12)C(=O)N[C@H](C(=O)N[C@H](C(=O)NCC(=O)N[C@@H](CO)C(N)=O)[C@@H](C)CC)[C@@H](C)O (stereo partly specified) ({Hexanoyl(4ξ-Me)}-[dN][dA][dW][dOrn][Orn]G[dOrn]WTIGS-NH2) | > 32 | > 32 | > 32 | > 32 | > 32 | 16 (≈ 11.1 µM) | – |
| CCC(C)CCC(=O)N[C@H](CC(N)=O)C(=O)N[C@H](Cc1ccc(O)cc1)C(=O)N[C@H](C)C(=O)N[C@H](CCCN)C(=O)N[C@@H](CCCN)C(=O)NCC(=O)N[C@H](CCCN)C(=O)N[C@@H](Cc1c[nH]c2ccccc12)C(=O)N[C@H](C(=O)N[C@H](C(=O)NCC(=O)N[C@@H](CO)C(N)=O)[C@@H](C)CC)[C@@H](C)O (stereo partly specified) ({Hexanoyl(4ξ-Me)}-[dN][dY][dA][dOrn][Orn]G[dOrn]WTIGS-NH2) | > 32 | > 32 | > 32 | > 32 | > 32 | 32 (≈ 22.5 µM) | – |
| CCC(C)CCC(=O)N[C@H](CC(N)=O)C(=O)N[C@H](Cc1ccc(O)cc1)C(=O)N[C@H](Cc1c[nH]c2ccccc12)C(=O)N[C@H](CCCN)C(=O)N[C@@H](C)C(=O)NCC(=O)N[C@H](CCCN)C(=O)N[C@@H](Cc1c[nH]c2ccccc12)C(=O)N[C@H](C(=O)N[C@H](C(=O)NCC(=O)N[C@@H](CO)C(N)=O)[C@@H](C)CC)[C@@H](C)O (stereo partly specified) ({Hexanoyl(4ξ-Me)}-[dN][dY][dW][dOrn]AG[dOrn]WTIGS-NH2) | > 32 | > 32 | > 32 | > 32 | > 32 | 32 (≈ 21.4 µM) | – |
| CCC(C)CCC(=O)N[C@H](CC(N)=O)C(=O)N[C@H](Cc1ccc(O)cc1)C(=O)N[C@H](Cc1c[nH]c2ccccc12)C(=O)N[C@H](CCCN)C(=O)N[C@@H](CCCN)C(=O)N[C@@H](C)C(=O)N[C@H](CCCN)C(=O)N[C@@H](Cc1c[nH]c2ccccc12)C(=O)N[C@H](C(=O)N[C@H](C(=O)NCC(=O)N[C@@H](CO)C(N)=O)[C@@H](C)CC)[C@@H](C)O (stereo partly specified) ({Hexanoyl(4ξ-Me)}-[dN][dY][dW][dOrn][Orn]A[dOrn]WTIGS-NH2) | > 32 | > 32 | 32 (≈ 20.6 µM) | 32 (≈ 20.6 µM) | 32 (≈ 20.6 µM) | 32 (≈ 20.6 µM) | – |
| CCC(C)CCC(=O)N[C@H](CC(N)=O)C(=O)N[C@H](Cc1ccc(O)cc1)C(=O)N[C@H](Cc1c[nH]c2ccccc12)C(=O)N[C@H](CCCN)C(=O)N[C@@H](CCCN)C(=O)NCC(=O)N[C@H](C)C(=O)N[C@@H](Cc1c[nH]c2ccccc12)C(=O)N[C@H](C(=O)N[C@H](C(=O)NCC(=O)N[C@@H](CO)C(N)=O)[C@@H](C)CC)[C@@H](C)O (stereo partly specified) ({Hexanoyl(4ξ-Me)}-[dN][dY][dW][dOrn][Orn]G[dA]WTIGS-NH2) | > 32 | > 32 | > 32 | > 32 | 16 (≈ 10.7 µM) | 32 (≈ 21.4 µM) | – |
| CCC(C)CCC(=O)N[C@H](CC(N)=O)C(=O)N[C@H](Cc1ccc(O)cc1)C(=O)N[C@H](Cc1c[nH]c2ccccc12)C(=O)N[C@H](CCCN)C(=O)N[C@@H](CCCN)C(=O)NCC(=O)N[C@H](CCCN)C(=O)N[C@@H](C)C(=O)N[C@H](C(=O)N[C@H](C(=O)NCC(=O)N[C@@H](CO)C(N)=O)[C@@H](C)CC)[C@@H](C)O (stereo partly specified) ({Hexanoyl(4ξ-Me)}-[dN][dY][dW][dOrn][Orn]G[dOrn]ATIGS-NH2) | > 32 | > 32 | > 32 | > 32 | > 32 | 32 (≈ 22.5 µM) | – |
| CCC(C)CCC(=O)N[C@H](CC(N)=O)C(=O)N[C@H](Cc1ccc(O)cc1)C(=O)N[C@H](Cc1c[nH]c2ccccc12)C(=O)N[C@H](CCCN)C(=O)N[C@@H](CCCN)C(=O)NCC(=O)N[C@H](CCCN)C(=O)N[C@@H](Cc1c[nH]c2ccccc12)C(=O)N[C@@H](C)C(=O)N[C@H](C(=O)NCC(=O)N[C@@H](CO)C(N)=O)[C@@H](C)CC (stereo partly specified) ({Hexanoyl(4ξ-Me)}-[dN][dY][dW][dOrn][Orn]G[dOrn]WAIGS-NH2) | 16 (≈ 10.6 µM) | > 32 | 8 (≈ 5.31 µM) | 16 (≈ 10.6 µM) | 16 (≈ 10.6 µM) | 4 (≈ 2.65 µM) | – |
| CCC(C)CCC(=O)N[C@H](CC(N)=O)C(=O)N[C@H](Cc1ccc(O)cc1)C(=O)N[C@H](Cc1c[nH]c2ccccc12)C(=O)N[C@H](CCCN)C(=O)N[C@@H](CCCN)C(=O)NCC(=O)N[C@H](CCCN)C(=O)N[C@@H](Cc1c[nH]c2ccccc12)C(=O)N[C@@H](CC(=O)O)C(=O)N[C@H](C(=O)NCC(N)=O)[C@@H](C)CC (stereo partly specified) ({Hexanoyl(4ξ-Me)}-[dN][dY][dW][dOrn][Orn]G[dOrn]WDIG-NH2) | – | – | > 32 | > 32 | – | – | – |
| CCC(C)CCC(=O)N[C@H](CC(N)=O)C(=O)N[C@H](Cc1ccc(O)cc1)C(=O)N[C@H](Cc1c[nH]c2ccccc12)C(=O)N[C@H](CCCN)C(=O)N[C@@H](CCCN)C(=O)NCC(=O)N[C@H](CCCN)C(=O)N[C@@H](Cc1c[nH]c2ccccc12)C(=O)N[C@@H](CO)C(=O)N[C@H](C(=O)NCC(N)=O)[C@@H](C)CC (stereo partly specified) ({Hexanoyl(4ξ-Me)}-[dN][dY][dW][dOrn][Orn]G[dOrn]WSIG-NH2) | 4 (≈ 2.79 µM) | > 32 | 4 (≈ 2.79 µM) | 8 (≈ 5.57 µM) | 8 (≈ 5.57 µM) | 2 (≈ 1.39 µM) | – |
| CCC(C)CCC(=O)N[C@H](CC(N)=O)C(=O)N[C@H](Cc1ccc(O)cc1)C(=O)N[C@H](Cc1c[nH]c2ccccc12)C(=O)N[C@H](CCCN)C(=O)N[C@@H](CCCN)C(=O)NCC(=O)N[C@H](CCCN)C(=O)N[C@@H](Cc1c[nH]c2ccccc12)C(=O)N[C@H](C(=O)N[C@@H](C)C(=O)NCC(=O)N[C@@H](CO)C(N)=O)[C@@H](C)O (stereo partly specified) ({Hexanoyl(4ξ-Me)}-[dN][dY][dW][dOrn][Orn]G[dOrn]WTAGS-NH2) | > 32 | > 32 | > 32 | > 32 | > 32 | 16 (≈ 10.7 µM) | – |
| CCC(C)CCC(=O)N[C@H](CC(N)=O)C(=O)N[C@H](Cc1ccc(O)cc1)C(=O)N[C@H](Cc1c[nH]c2ccccc12)C(=O)N[C@H](CCCN)C(=O)N[C@@H](CCCN)C(=O)NCC(=O)N[C@H](CCCN)C(=O)N[C@@H](Cc1c[nH]c2ccccc12)C(=O)N[C@H](C(=O)N[C@H](C(=O)N[C@@H](C)C(=O)N[C@@H](CO)C(N)=O)[C@@H](C)CC)[C@@H](C)O (stereo partly specified) ({Hexanoyl(4ξ-Me)}-[dN][dY][dW][dOrn][Orn]G[dOrn]WTIAS-NH2) | > 32 | > 32 | 32 (≈ 20.6 µM) | 32 (≈ 20.6 µM) | 32 (≈ 20.6 µM) | 16 (≈ 10.3 µM) | – |
| CC[C@H](C)[C@H](NC(=O)[C@@H](NC(=O)[C@H](Cc1c[nH]c2ccccc12)NC(=O)[C@@H](CCCN)NC(=O)CNC(=O)[C@H](C)NC(=O)[C@@H](CCCN)NC(=O)[C@@H](Cc1c[nH]c2ccccc12)NC(=O)[C@@H](Cc1ccc(O)cc1)NC(=O)[C@@H](CO)NC(=O)CCCCCC(C)C)[C@@H](C)O)C(=O)N[C@@H](CC(N)=O)C(=O)NCC(=O)NCC(N)=O ({Octanoyl(7-Me)}-[dS][dY][dW][dOrn]AG[dOrn]WTINGG-NH2) | – | – | – | > 32 | – | – | – |
| CC[C@H](C)[C@H](NC(=O)[C@H](CN)NC(=O)[C@H](Cc1c[nH]c2ccccc12)NC(=O)[C@@H](CCCN)NC(=O)CNC(=O)[C@H](CCCN)NC(=O)[C@@H](CCCN)NC(=O)[C@@H](Cc1c[nH]c2ccccc12)NC(=O)[C@@H](Cc1ccc(O)cc1)NC(=O)[C@@H](CO)NC(=O)CCCCCC(C)C)C(=O)N[C@@H](CC(N)=O)C(=O)NCC(=O)NCC(N)=O ({Octanoyl(7-Me)}-[dS][dY][dW][dOrn][Orn]G[dOrn]W[Dap]INGG-NH2) | – | – | – | – | – | 18 (≈ 11.2 µM) | < 0.1 |
